Data on two compounds can be found in ChEMBL document CHEMBL4414550, “Binding of Monovalent and Bivalent Ligands by Transthyretin Causes Different Short- and Long-Distance Conformational Changes” (J Med Chem, 2019).

SMILES strings stand for the structures. Active and inactive are the calls of the source. The calls are words filed in the database; no cut-off is given here.

For assay [1], the target named is Transthyretin (Homo sapiens) (UniProt P02766). In words: Binding affinity to His6-tagged wild-type TTR (unknown origin) expressed in Escherichia coli BL21 star (DE3) assessed as assignment of protein resonance by TROSY [1H-13C-15N] HNCA spectroscopy. Put shortly:
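3D HNCA spectra of TTR acquired in the presence of ligand to confirm the backbone resonance assignment. The assignment was made de novo from TROSY multidimensional experiments at 310 K, pH 7.0 and 7.4.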

For assay [2] the target is unchanged. In words: Binding affinity to His6-tagged wild-type TTR (unknown origin) expressed in Escherichia coli BL21 star (DE3) at 0.5:1 ratio of test compound to protein by 2D TROSY [1H-15N] spectroscopy. Put shortly:
(§1)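 50 μM TTR in 600 μL titrated with ligand from 10 mM stocks in DMSO-d6 (up to 6 μL; at most 1% v/v DMSO-d6). 2D [1H,15N] TROSY spectra recorded at ligand/protein ratios 0, 0.5, 1.0, 1.5 and 2.0 for the monovalent ligand and 0, 0.5 and 1.0 for the bivalent ligand. Per-residue amide shifts were expressed as a combined chemical shift change in ppm.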

Assay [3] shares this target. In words: Binding affinity to wild-type TTR (unknown origin) assessed as increase in bound resonance at L55 residue at 0.5:1 to 1:1 ratio of compound to protein by 2D TROSY [1H-15N] spectroscopy. A digest of the protocol: as §1
For assay [4] the target is unchanged. Put plainly: Binding affinity to wild-type TTR (unknown origin) assessed as induction of chemical shift at H90 residue at 1:1 ratio of compound to protein by 2D TROSY [1H-15N] spectroscopy. Put shortly:
as §1

Assay [5] shares this target. Put plainly: Binding affinity to wild-type TTR (unknown origin) assessed as induction of chemical shift perturbation at A120 residue at 1:1 ratio of compound to protein by 2D TROSY [1H-15N] spectroscopy. Put shortly:
as §1

For assay [6] the target is unchanged. In words: Binding affinity to His6-tagged wild-type TTR (unknown origin) expressed in Escherichia coli BL21 star (DE3) at 1:1 ratio of test compound to protein by 2D TROSY [1H-15N] spectroscopy. A digest of the protocol: as §1
Assay [7] shares this target. In words: Binding affinity to wild-type TTR (unknown origin) assessed as induction of chemical shift at E72 residue at 0.6:1 to 1:1 ratio of compound to protein by 2D TROSY [1H-15N] spectroscopy. A digest of the protocol: as §1
The target is the same in assay [8]. Put plainly: Binding affinity to wild-type TTR (unknown origin) assessed as induction of chemical shift at L17 residue at 0.6:1 to 1:1 ratio of compound to protein by 2D TROSY [1H-15N] spectroscopy. Put shortly: as §1
For assay [9] the target is unchanged. Put plainly: Binding affinity to wild-type TTR (unknown origin) assessed as induction of chemical shift at A19 residue at 0.6:1 to 1:1 ratio of compound to protein by 2D TROSY [1H-15N] spectroscopy. Put shortly:
as §1

The target is the same in assay [10]. In words: Binding affinity to wild-type TTR (unknown origin) assessed as induction of chemical shift at R21 residue at 0.6:1 to 1:1 ratio of compound to protein by 2D TROSY [1H-15N] spectroscopy. Put shortly:
as §1

Assay [11] shares this target. Put plainly: Binding affinity to wild-type TTR (unknown origin) assessed as induction of chemical shift at G22 residue at 0.6:1 to 1:1 ratio of compound to protein by 2D TROSY [1H-15N] spectroscopy. A digest of the protocol: as §1
The target is the same in assay [12]. Put plainly: Binding affinity to wild-type TTR (unknown origin) assessed as induction of chemical shift at L58 residue at 0.6:1 to 1:1 ratio of compound to protein by 2D TROSY [1H-15N] spectroscopy. Put shortly:
as §1

The target is the same in assay [13]. In words: Binding affinity to wild-type TTR (unknown origin) assessed as induction of chemical shift at H88 residue at 0.6:1 to 1:1 ratio of compound to protein by 2D TROSY [1H-15N] spectroscopy. A digest of the protocol: as §1
For assay [14] the target is unchanged. Put plainly: Binding affinity to wild-type TTR (unknown origin) assessed as induction of chemical shift at E92 residue at 0.6:1 to 1:1 ratio of compound to protein by 2D TROSY [1H-15N] spectroscopy. A digest of the protocol:
as §1

For assay [15] the target is unchanged. In words: Binding affinity to wild-type TTR (unknown origin) assessed as induction of chemical shift at T96 residue at 0.6:1 to 2:1 ratio of compound to protein by 2D TROSY [1H-15N] spectroscopy. As to conditions: in the assay text read “0.6:1 to 1:1 ratio” for “0.6:1 to 2:1 ratio”. Put shortly: as §1
The target is the same in assay [16]. Put plainly: Binding affinity to wild-type TTR (unknown origin) assessed as induction of chemical shift at A108 residue at 0.6:1 to 1:1 ratio of compound to protein by 2D TROSY [1H-15N] spectroscopy. A digest of the protocol: as §1
The target is the same in assay [17]. In words: Binding affinity to wild-type TTR (unknown origin) assessed as induction of chemical shift at A109 residue at 0.6:1 to 1:1 ratio of compound to protein by 2D TROSY [1H-15N] spectroscopy. A digest of the protocol:
as §1

Assay [18] has the same target. In words: Binding affinity to wild-type TTR (unknown origin) assessed as induction of chemical shift at L110 residue at 0.6:1 to 1:1 ratio of compound to protein by 2D TROSY [1H-15N] spectroscopy. A digest of the protocol:
as §1

The target is the same in assay [19]. In words: Binding affinity to wild-type TTR (unknown origin) assessed as induction of chemical shift at Y114 residue at 0.6:1 to 1:1 ratio of compound to protein by 2D TROSY [1H-15N] spectroscopy. A digest of the protocol: as §1
The target is the same in assay [20]. Put plainly: Binding affinity to wild-type TTR (unknown origin) assessed as induction of chemical shift at S117 residue at 0.6:1 to 1:1 ratio of compound to protein by 2D TROSY [1H-15N] spectroscopy. Put shortly:
as §1

The target is the same in assay [21]. Put plainly: Binding affinity to wild-type TTR (unknown origin) assessed as induction of chemical shift at T118 residue at 0.6:1 to 1:1 ratio of compound to protein by 2D TROSY [1H-15N] spectroscopy. A digest of the protocol: as §1
The target is the same in assay [22]. Put plainly: Binding affinity to wild-type TTR (unknown origin) assessed as chemical shift perturbation at protein dimer-dimer interface at 1:1 ratio of compound to protein by 2D TROSY [1H-15N] spectroscopy. Put shortly: as §1
For assay [23] the target is unchanged. Put plainly: Binding affinity to wild-type TTR (unknown origin) assessed as chemical shift perturbation at DE loops at 1:1 ratio of compound to protein by 2D TROSY [1H-15N] spectroscopy. A digest of the protocol:
as §1

Assay [24] shares this target. In words: Binding affinity to wild-type TTR (unknown origin) assessed as chemical shift perturbation at H1 helix at 1:1 ratio of compound to protein by 2D TROSY [1H-15N] spectroscopy. A digest of the protocol: as §1
Assay [25] shares this target. In words: Binding affinity to wild-type TTR (unknown origin) assessed as chemical shift perturbation at EH1 loops at 1:1 ratio of compound to protein by 2D TROSY [1H-15N] spectroscopy. Put shortly:
as §1

For assay [26] the target is unchanged. In words: Binding affinity to wild-type TTR (unknown origin) assessed as chemical shift perturbation at CD loops at 1:1 ratio of compound to protein by 2D TROSY [1H-15N] spectroscopy. Put shortly:
as §1

For assay [27] the target is unchanged. In words: Binding affinity to wild-type TTR (unknown origin) assessed as induction of chemical shift perturbation at V93 residue at 1:1 ratio of compound to protein by 2D TROSY [1H-15N] spectroscopy. A digest of the protocol: as §1
For assay [28] the target is unchanged. Put plainly: Binding affinity to wild-type TTR (unknown origin) assessed as chemical shift perturbation at K9 residue at 1:1 ratio of compound to protein by 2D TROSY [1H-15N] spectroscopy. A digest of the protocol:
as §1

The target is the same in assay [29]. Put plainly: Binding affinity to wild-type TTR (unknown origin) assessed as formation of hydrogen bond between A25 and T49 at 1:1 ratio of compound to protein by 2D TROSY [1H-15N] spectroscopy.

Turning to `O=C(O)c1ccc2nc(-c3cc(Cl)cc(Cl)c3)oc2c1`, the result in assay [1], in assay [2], in assay [3], in assay [4] and in assay [5] was Active.
In the case of `O=C(O)c1ccccc1Nc1cc(Cl)c(OCCCCCCCOc2c(Cl)cc(Nc3ccccc3C(=O)O)cc2Cl)c(Cl)c1`, the outcome in assay [1], in assay [2], in assay [6], in assay [7], in [3] and in assay [4] was Active. For the same compound, the outcome in assay [5], in assay [22], in [23], in assay [24], in [25] and in [26] was Active. In addition, the result in assay [27], in assay [28] and in assay [29] was Active. Moreover, the outcome in [8], in assay [9], in [10], in [11], in assay [12] and in [13] was inactive. Also, the outcome in [14], in [15], in [16], in assay [17], in [18] and in [19] was inactive. The outcome in assay [20] and in assay [21] was inactive.
